Results reported in ChEMBL document CHEMBL3596157, “Heteroaromatic analogs of the resveratrol analog DMU-212 as potent anti-cancer agents” (2015).

How the values were obtained:
Type in all cases: functional
[1] = Growth inhibition of human MOLT4 cells after 48 hrs by SRB assay; conditions: MOLT-4, 48 h
In short: (§1)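 NCI-60 panel screen. Cells exposed for 48 h to five concentrations (10−4, 10−5, 10−6, 10−7 and 10−8 M). Sulforhodamine B optical density is read just before compound addition (time zero) and after 48 h, for both treated and vehicle-control wells. Percent growth is calculated against control. GI50 is the concentration giving a 50% reduction in net cell growth relative to cell numbers on day 0.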

[2] = Growth inhibition of human EKVX cells after 48 hrs by SRB assay; in short: as §1
[3] = Growth inhibition of human Hs578T cells after 48 hrs by SRB assay; conditions: Hs-578T; in short: as §1
[4] = Growth inhibition of human SF295 cells after 48 hrs by SRB assay; conditions: SF-295, 48 h; in short: as §1
[5] = Growth inhibition of human HOP92 cells after 48 hrs by SRB assay; conditions: HOP-92, 48 h; in short: as §1
[6] = test system: 786-0; experiment: Growth inhibition of human 786-0 cells after 48 hrs by SRB assay; conditions: 786-0, 48 h; in short: as §1
[7] = test system: UACC-62; experiment: Growth inhibition of human UACC62 cells after 48 hrs by SRB assay; conditions: UACC-62, 48 h
In short: (§2)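 NCI-60 panel cells; preliminary single-dose screen at 10−5 M, then five-dose testing at 10−4 to 10−8 M (tenfold steps) with 48 h exposure. SRB-stained optical density read before compound addition (time zero), after 48 h with compound, and with vehicle control. Percent growth is calculated against control. GI50 is the concentration giving 50% reduction in net growth relative to day-0 cell number.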

[8] = test system: CAKI-1; experiment: Growth inhibition of human Caki1 cells after 48 hrs by SRB assay; conditions: CAKI-1, 48 h; in short: as §1
[9] = test system: IGROV-1; experiment: Growth inhibition of human IGROV1 cells after 48 hrs by SRB assay; conditions: IGROV-1, 48 h; in short: as §1
[10] = Growth inhibition of human HCC2998 cells after 48 hrs by SRB assay; conditions: HCC 2998, 48 h; in short: as §1
[11] = test system: NCI-H23; experiment: Growth inhibition of human NCI-H23 cells after 48 hrs by SRB assay; conditions: NCI-H23, 48 h; in short: as §1
[12] = test system: SK-OV-3; experiment: Growth inhibition of human SKOV3 cells after 48 hrs by SRB assay; conditions: SK-OV-3, 48 h; in short: as §1
[13] = test system: HOP-62; experiment: Growth inhibition of human HOP62 cells after 48 hrs by SRB assay; conditions: HOP-62, 48 h; in short: as §1
[14] = Growth inhibition of human BT549 cells after 48 hrs by SRB assay; conditions: BT-549, 48 h; in short: as §1
[15] = test system: KM12; experiment: Growth inhibition of human KM12 cells after 48 hrs by SRB assay; conditions: KM12, 48 h; in short: as §1
[16] = test system: NCI-H226; experiment: Growth inhibition of human NCI-H226 cells after 48 hrs by SRB assay; conditions: NCI-H226, 48 h; in short: as §1
[17] = test system: UACC-257; experiment: Growth inhibition of human UACC257 cells after 48 hrs by SRB assay; conditions: UACC-257, 48 h; in short: as §2
[18] = test system: MDA-MB-435; experiment: Growth inhibition of human MDA-MB-435 cells after 48 hrs by SRB assay; conditions: MDA-MB-435, 48 h; in short: as §1
[19] = test system: SNB-19; experiment: Growth inhibition of human SNB19 cells after 48 hrs by SRB assay; conditions: SNB-19, 48 h; in short: as §1
[20] = test system: NCI-H522; experiment: Growth inhibition of human NCI-H522 cells after 48 hrs by SRB assay; conditions: NCI-H522, 48 h; in short: as §1
[21] = test system: Malme-3M; experiment: Growth inhibition of human MALME-3M cells after 48 hrs by SRB assay; in short: as §1
[22] = test system: A498; experiment: Growth inhibition of human A498 cells after 48 hrs by SRB assay; conditions: A498, 48 h; in short: as §1
[23] = test system: SW-620; experiment: Growth inhibition of human SW620 cells after 48 hrs by SRB assay; conditions: SW-620, 48 h; in short: as §2
[24] = test system: UO-31; experiment: Growth inhibition of human UO31 cells after 48 hrs by SRB assay; conditions: UO-31, 48 h; in short: as §2
[25] = test system: DU-145; experiment: Growth inhibition of human DU145 cells after 48 hrs by SRB assay; conditions: DU-145, 48 h; in short: as §1
[26] = test system: MCF7; experiment: Growth inhibition of human MCF7 cells after 48 hrs by SRB assay; conditions: MCF7, 48 h; in short: as §1
[27] = test system: SK-MEL-2; experiment: Growth inhibition of human SK-MEL-2 cells after 48 hrs by SRB assay; conditions: SK-MEL-2, 48 h; in short: as §1
[28] = test system: SF-268; experiment: Growth inhibition of human SF268 cells after 48 hrs by SRB assay; conditions: SF-268, 48 h; in short: as §1
[29] = test system: TK-10; experiment: Growth inhibition of human TK10 cells after 48 hrs by SRB assay; conditions: TK-10, 48 h; in short: as §2
[30] = test system: SNB-75; experiment: Growth inhibition of human SNB75 cells after 48 hrs by SRB assay; conditions: SNB-75, 48 h; in short: as §2
[31] = test system: HCT-15; experiment: Growth inhibition of human HCT15 cells after 48 hrs by SRB assay; conditions: HCT-15, 48 h; in short: as §1
[32] = test system: SR; experiment: Growth inhibition of human SR cells after 48 hrs by SRB assay; in short: as §2
[33] = test system: OVCAR-3; experiment: Growth inhibition of human OVCAR3 cells after 48 hrs by SRB assay; conditions: OVCAR-3, 48 h; in short: as §1
[34] = test system: U-251; experiment: Growth inhibition of human U251 cells after 48 hrs by SRB assay; conditions: U-251, 48 h; in short: as §2
[35] = Growth inhibition of human LOXIMVI cells after 48 hrs by SRB assay; conditions: LOX IMVI; in short: as §1
[36] = test system: SK-MEL-5; experiment: Growth inhibition of human SK-MEL-5 cells after 48 hrs by SRB assay; conditions: SK-MEL-5, 48 h; in short: as §1
[37] = test system: PC-3; experiment: Growth inhibition of human PC3 cells after 48 hrs by SRB assay; conditions: PC-3, 48 h; in short: as §1
[38] = test system: HT-29; experiment: Growth inhibition of human HT-29 cells after 48 hrs by SRB assay; conditions: HT-29, 48 h; in short: as §1
[39] = test system: K562; experiment: Growth inhibition of human K562 cells after 48 hrs by SRB assay; conditions: K562, 48 h; in short: as §1
[40] = test system: OVCAR-8; experiment: Growth inhibition of human OVCAR8 cells after 48 hrs by SRB assay; conditions: OVCAR-8, 48 h; in short: as §1
[41] = test system: MDA-MB-231; experiment: Growth inhibition of human MDA-MB-231/ATCC cells after 48 hrs by SRB assay; conditions: MDA-MB-231, 48 h; in short: as §1
[42] = Growth inhibition of human RXF393 cells after 48 hrs by SRB assay; conditions: RXF 393, 48 h; in short: as §1
[43] = Growth inhibition of human SF539 cells after 48 hrs by SRB assay; conditions: SF-539, 48 h; in short: as §1
[44] = Growth inhibition of human COLO205 cells after 48 hrs by SRB assay; conditions: COLO 205, 48 h; in short: as §1
[45] = Growth inhibition of human RPMI8226 cells after 48 hrs by SRB assay; conditions: RPMI-8226, 48 h; in short: as §1
[46] = Growth inhibition of human NCI-ADR-RES cells after 48 hrs by SRB assay; in short: as §1
[47] = test system: ACHN; experiment: Growth inhibition of human ACHN cells after 48 hrs by SRB assay; in short: as §1
[48] = test system: M14; experiment: Growth inhibition of human M14 cells after 48 hrs by SRB assay; conditions: M14, 48 h; in short: as §1
[49] = test system: SK-MEL-28; experiment: Growth inhibition of human SK-MEL-28 cells after 48 hrs by SRB assay; conditions: SK-MEL-28, 48 h; in short: as §1
[50] = test system: CCRF-CEM; experiment: Growth inhibition of human CCRF-CEM cells after 48 hrs by SRB assay; in short: as §1
[51] = test system: A549; experiment: Growth inhibition of human A549/ATCC cells after 48 hrs by SRB assay; conditions: A549, 48 h; in short: as §1
[52] = test system: NCI-H460; experiment: Growth inhibition of human NCI-H460 cells after 48 hrs by SRB assay; conditions: NCI-H460, 48 h; in short: as §1
[53] = test system: OVCAR-4; experiment: Growth inhibition of human OVCAR4 cells after 48 hrs by SRB assay; conditions: OVCAR-4, 48 h; in short: as §1
[54] = test system: HCT-116; experiment: Growth inhibition of human HCT116 cells after 48 hrs by SRB assay; conditions: HCT-116, 48 h; in short: as §1
[55] = test system: OVCAR-5; experiment: Growth inhibition of human OVCAR5 cells after 48 hrs by SRB assay; conditions: OVCAR-5, 48 h; in short: as §1
[56] = test system: NCI-H322M; experiment: Growth inhibition of human NCI-H322M cells after 48 hrs by SRB assay; in short: as §1
[57] = test system: SN12C; experiment: Growth inhibition of human SN12C cells after 48 hrs by SRB assay; in short: as §1

GI50 [6]: 0.445 µM
GI50 [11]: 0.324 µM
GI50 [12]: 0.263 µM
GI50 [16]: 0.442 µM
GI50 [18]: 0.036 µM
GI50 [20]: 0.153 µM
GI50 [23]: 0.293 µM
GI50 [25]: 0.402 µM
GI50 [26]: 0.285 µM
GI50 [27]: 0.323 µM
GI50 [31]: 0.328 µM
GI50 [33]: 0.224 µM
GI50 [34]: 0.338 µM
GI50 [36]: 0.267 µM
GI50 [37]: 0.276 µM
GI50 [38]: 0.234 µM
GI50 [39]: 0.088 µM
GI50 [40]: 0.352 µM
GI50 [41]: 0.45 µM
GI50 [47]: 0.81 µM
GI50 [49]: 0.346 µM
GI50 [50]: 0.262 µM
GI50 [51]: 0.31 µM
GI50 [52]: 0.351 µM
GI50 [53]: 0.553 µM
GI50 [54]: 0.246 µM
GI50 [55]: 0.547 µM
GI50 [56]: 0.649 µM
Compound: COc1cc(/C=C/c2cc3ccccc3s2)cc(OC)c1OC
GI50 [1]: 0.424 µM
GI50 [2]: 10.3 µM
GI50 [3]: 0.275 µM
GI50 [4]: 0.442 µM
GI50 [5]: 0.322 µM
GI50 [7]: 0.185 µM
GI50 [8]: 4.35 µM
GI50 [9]: 0.52 µM
GI50 [10]: 0.307 µM
GI50 [13]: 0.42 µM
GI50 [14]: 0.326 µM
GI50 [15]: 0.213 µM
GI50 [17]: 0.52 µM
GI50 [19]: 0.362 µM
GI50 [21]: 0.826 µM
GI50 [22]: 0.213 µM
GI50 [24]: 0.513 µM
GI50 [28]: 0.985 µM
GI50 [29]: 0.566 µM
GI50 [30]: 0.19 µM
GI50 [32]: 0.12 µM
GI50 [35]: 0.382 µM
GI50 [42]: 0.168 µM
GI50 [43]: 0.299 µM
GI50 [44]: 0.209 µM
GI50 [45]: 0.268 µM
GI50 [46]: 0.07 µM
GI50 [48]: 0.169 µM
GI50 [57]: 0.666 µM
